Converted amounts (≈) assume the structure as drawn.
What was measured:
Format in all cases: functional
Escherichia coli [1] = assay: Antimicrobial activity against Escherichia coli DH10B by vitek-2 method; conditions: K-12 DH10B
In short: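 Plasmid-free recipient E. coli DH10B, used as the host for electroporation transformants, was tested for susceptibility on the automated Vitek-2 system.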

Escherichia coli [2] = assay: Antimicrobial activity against Escherichia coli isolate 544 expressing beta-lactamase KPC2, TEM and PFGE cluster 4 isolated from abscess of patient by agar dilution method
In short: (§1)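 Clinical carbapenem-resistant E. coli isolates from the hospital, February 2005 to October 2008. Carbapenem MICs were determined by agar dilution following CLSI protocols.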

Escherichia coli [3] = assay: Antimicrobial activity against Escherichia coli isolate 339T expressing beta-lactamase KPC2 and PFGE cluster 5 isolated from peritoneal fluid of patient by agar dilution method
In short: (§2)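 Transformant strains. Plasmids purified from the clinical isolates were electroporated into E. coli DH10B. Transformants were selected on LB agar with 100 μg/ml ampicillin, and colonies were PCR-screened for blaKPC before susceptibility testing.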

Escherichia coli [4] = assay: Antimicrobial activity against Escherichia coli isolate 386 expressing beta-lactamase KPC2, CTX-M-15, OXA-9, TEM and PFGE cluster 1 isolated from wound of patient by agar dilution method
In short: (§3)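 Clinical carbapenem-resistant E. coli isolates collected Feb 2005–Oct 2008. Carbapenem MICs determined by agar dilution following CLSI protocols.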

Escherichia coli [5] = assay: Antimicrobial activity against Escherichia coli isolate 547 expressing beta-lactamase KPC2, TEM and PFGE cluster 4 isolated from blood of patient by agar dilution method; in short: as §3
Escherichia coli [6] = assay: Antimicrobial activity against Escherichia coli isolate 360T expressing beta-lactamase KPC2, OXA-9 and PFGE cluster 1 isolated from urine of patient by agar dilution method; in short: as §2
Escherichia coli [7] = assay: Antimicrobial activity against Escherichia coli isolate 1679 expressing beta-lactamase KPC2, SHV-12, TEM and PFGE cluster 6 isolated from peritoneal fluid of patient by agar dilution method; in short: as §1
Escherichia coli [8] = assay: Antimicrobial activity against Escherichia coli isolate 547T expressing beta-lactamase KPC2 and PFGE cluster 4 isolated from blood of patient by agar dilution method; in short: as §2
Escherichia coli [9] = assay: Antimicrobial activity against Escherichia coli isolate 360 expressing beta-lactamase KPC2, CTX-M-15, OXA-9, TEM and PFGE cluster 1 isolated from urine of patient by agar dilution method; conditions: isolate 360, Urine; in short: as §3
Escherichia coli [10] = assay: Antimicrobial activity against Escherichia coli isolate 329 expressing beta-lactamase KPC2, CTX-M-2, TEM and PFGE cluster 2 isolated from blood of patient by agar dilution method; in short: as §1
Escherichia coli [11] = assay: Antimicrobial activity against Escherichia coli isolate 1679T expressing beta-lactamase KPC2, TEM and PFGE cluster 6 isolated from peritoneal fluid of patient by agar dilution method; in short: as §2
Escherichia coli [12] = assay: Antimicrobial activity against Escherichia coli isolate 329T expressing beta-lactamase KPC2 and PFGE cluster 2 isolated from blood of patient by agar dilution method; in short: as §2
Escherichia coli [13] = assay: Antimicrobial activity against Escherichia coli isolate 543T expressing beta-lactamase KPC2 and PFGE cluster 4 isolated from synovial fluid of patient by agar dilution method; in short: as §2
Escherichia coli [14] = assay: Antimicrobial activity against Escherichia coli isolate 157 expressing beta-lactamase KPC2, CTX-M-15, TEM and PFGE cluster 3 isolated from urine of patient by agar dilution method; conditions: isolate 157, Urine; in short: as §3
Escherichia coli [15] = assay: Antimicrobial activity against Escherichia coli isolate 540 expressing beta-lactamase KPC2, TEM and PFGE cluster 4 isolated from synovial fluid of patient by agar dilution method; in short: as §1
Escherichia coli [16] = assay: Antimicrobial activity against Escherichia coli isolate 339 expressing beta-lactamase KPC2, TEM and PFGE cluster 5 isolated from peritoneal fluid of patient by agar dilution method; in short: as §1
Escherichia coli [17] = assay: Antimicrobial activity against Escherichia coli isolate 386T expressing beta-lactamase KPC2, OXA-9 and PFGE cluster 1 isolated from wound of patient by agar dilution method; in short: as §2
Escherichia coli [18] = assay: Antimicrobial activity against Escherichia coli DH10B by Etest; conditions: K-12 DH10B
Escherichia coli [19] = assay: Antimicrobial activity against Escherichia coli isolate 157T expressing beta-lactamase KPC2 and PFGE cluster 3 isolated from urine of patient by agar dilution method; in short: as §2
Escherichia coli [20] = assay: Antimicrobial activity against Escherichia coli isolate 360T expressing beta-lactamase KPC2, OXA-9 and PFGE cluster 1 isolated from urine of patient by vitek-2 method
Escherichia coli [21] = assay: Antimicrobial activity against Escherichia coli isolate 360 expressing beta-lactamase KPC2, CTX-M-15, OXA-9, TEM and PFGE cluster 1 isolated from urine of patient by vitek-2 method
Escherichia coli [22] = assay: Antimicrobial activity against Escherichia coli isolate 1679 expressing beta-lactamase KPC2, SHV-12, TEM and PFGE cluster 6 isolated from peritoneal fluid of patient by vitek-2 method
Escherichia coli [23] = assay: Antimicrobial activity against Escherichia coli isolate 386 expressing beta-lactamase KPC2, CTX-M-15, OXA-9, TEM and PFGE cluster 1 isolated from wound of patient by vitek-2 method
Escherichia coli [24] = assay: Antimicrobial activity against Escherichia coli isolate 1679T expressing beta-lactamase KPC2, TEM and PFGE cluster 6 isolated from peritoneal fluid of patient by vitek-2 method
Escherichia coli [25] = assay: Antimicrobial activity against Escherichia coli isolate 339T expressing beta-lactamase KPC2 and PFGE cluster 5 isolated from peritoneal fluid of patient by vitek-2 method
Escherichia coli [26] = assay: Antimicrobial activity against Escherichia coli isolate 386T expressing beta-lactamase KPC2, OXA-9 and PFGE cluster 1 isolated from wound of patient by vitek-2 method
Escherichia coli [27] = assay: Antimicrobial activity against Escherichia coli isolate 543T expressing beta-lactamase KPC2 and PFGE cluster 4 isolated from synovial fluid of patient by vitek-2 method
Escherichia coli [28] = assay: Antimicrobial activity against Escherichia coli isolate 329 expressing beta-lactamase KPC2, CTX-M-2, TEM and PFGE cluster 2 isolated from blood of patient by vitek-2 method
Escherichia coli [29] = assay: Antimicrobial activity against Escherichia coli isolate 543 expressing beta-lactamase KPC2, CTX-M-15, TEM and PFGE cluster 4 isolated from synovial fluid of patient by vitek-2 method
Escherichia coli [30] = assay: Antimicrobial activity against Escherichia coli isolate 329T expressing beta-lactamase KPC2 and PFGE cluster 2 isolated from blood of patient by vitek-2 method
Escherichia coli [31] = assay: Antimicrobial activity against Escherichia coli isolate 544 expressing beta-lactamase KPC2, TEM and PFGE cluster 4 isolated from abscess of patient by vitek-2 method
Escherichia coli [32] = assay: Antimicrobial activity against Escherichia coli isolate 339 expressing beta-lactamase KPC2, TEM and PFGE cluster 5 isolated from peritoneal fluid of patient by vitek-2 method
Escherichia coli [33] = assay: Antimicrobial activity against Escherichia coli isolate 547T expressing beta-lactamase KPC2 and PFGE cluster 4 isolated from blood of patient by vitek-2 method
Escherichia coli [34] = assay: Antimicrobial activity against Escherichia coli isolate 547 expressing beta-lactamase KPC2, TEM and PFGE cluster 4 isolated from blood of patient by vitek-2 method
Escherichia coli [35] = assay: Antimicrobial activity against Escherichia coli isolate 540 expressing beta-lactamase KPC2, TEM and PFGE cluster 4 isolated from synovial fluid of patient by vitek-2 method
Escherichia coli [36] = assay: Antimicrobial activity against Escherichia coli isolate 157T expressing beta-lactamase KPC2 and PFGE cluster 3 isolated from urine of patient by vitek-2 method
Escherichia coli [37] = assay: Antimicrobial activity against Escherichia coli isolate 157 expressing beta-lactamase KPC2, CTX-M-15, TEM and PFGE cluster 3 isolated from urine of patient by vitek-2 method

Molecule	MIC (Escherichia coli [1]) [µg/mL]	MIC (Escherichia coli [2]) [µg/mL]	MIC (Escherichia coli [3]) [µg/mL]	MIC (Escherichia coli [4]) [µg/mL]	MIC (Escherichia coli [5]) [µg/mL]	MIC (Escherichia coli [6]) [µg/mL]	MIC (Escherichia coli [7]) [µg/mL]	MIC (Escherichia coli [8]) [µg/mL]	MIC (Escherichia coli [9]) [µg/mL]	MIC (Escherichia coli [10]) [µg/mL]	MIC (Escherichia coli [11]) [µg/mL]	MIC (Escherichia coli [12]) [µg/mL]	MIC (Escherichia coli [13]) [µg/mL]	MIC (Escherichia coli [14]) [µg/mL]	MIC (Escherichia coli [15]) [µg/mL]	MIC (Escherichia coli [16]) [µg/mL]	MIC (Escherichia coli [17]) [µg/mL]	MIC (Escherichia coli [18]) [µg/mL]	MIC (Escherichia coli [19]) [µg/mL]	MIC (Escherichia coli [20]) [µg/mL]	other results
O=C(O)c1cn(C2CC2)c2cc(N3CCNCC3)c(F)cc2c1=O [CIPROFLOXACIN]	< 0.25																				
C[C@@H](O)[C@H]1C(=O)N2C(C(=O)O)=C(SCCNC=N)C[C@H]12 [IMIPENEM ANHYDROUS]		4 (≈ 13.4 µM)	2 (≈ 6.68 µM)	1 (≈ 3.34 µM)	4 (≈ 13.4 µM)	1 (≈ 3.34 µM)	8 (≈ 26.7 µM)	1 (≈ 3.34 µM)	4 (≈ 13.4 µM)	8 (≈ 26.7 µM)	1 (≈ 3.34 µM)	2 (≈ 6.68 µM)	2 (≈ 6.68 µM)	8 (≈ 26.7 µM)	4 (≈ 13.4 µM)	2 (≈ 6.68 µM)	1 (≈ 3.34 µM)	0.25 (≈ 0.835 µM)	2 (≈ 6.68 µM)		
C[C@H]1COc2c(N3CCN(C)CC3)c(F)cc3c(=O)c(C(=O)O)cn1c23.C[C@H]1COc2c(N3CCN(C)CC3)c(F)cc3c(=O)c(C(=O)O)cn1c23.O [LEVOFLOXACIN]	< 0.25																			< 0.25	MIC (Escherichia coli [21]; isolate 360, Urine): > 8 µg/mL; MIC (Escherichia coli [22]): > 8 µg/mL; MIC (Escherichia coli [23]): > 8 µg/mL; MIC (Escherichia coli [24]): < 0.25 µg/mL; MIC (Escherichia coli [25]): < 0.25 µg/mL; MIC (Escherichia coli [26]): < 0.25 µg/mL; MIC (Escherichia coli [27]): < 0.25 µg/mL; MIC (Escherichia coli [28]): > 8 µg/mL; MIC (Escherichia coli [29]): > 8 µg/mL; MIC (Escherichia coli [30]): < 0.25 µg/mL; MIC (Escherichia coli [31]): > 8 µg/mL; MIC (Escherichia coli [32]): > 8 µg/mL; MIC (Escherichia coli [33]): < 0.25 µg/mL; MIC (Escherichia coli [34]): > 8 µg/mL; MIC (Escherichia coli [35]): > 8 µg/mL; MIC (Escherichia coli [36]): < 0.25 µg/mL; MIC (Escherichia coli [37]; isolate 157, Urine): > 8 µg/mL
C[C@@H](O)[C@H]1C(=O)N2C(C(=O)O)=C(S[C@@H]3CN[C@H](C(=O)N(C)C)C3)[C@H](C)[C@H]12 [MEROPENEM]		4 (≈ 10.4 µM)	1 (≈ 2.61 µM)	1 (≈ 2.61 µM)	4 (≈ 10.4 µM)	1 (≈ 2.61 µM)	16 (≈ 41.7 µM)	0.5 (≈ 1.3 µM)	4 (≈ 10.4 µM)	8 (≈ 20.9 µM)	0.5 (≈ 1.3 µM)	1 (≈ 2.61 µM)	0.5 (≈ 1.3 µM)	4 (≈ 10.4 µM)	4 (≈ 10.4 µM)	2 (≈ 5.22 µM)	0.25 (≈ 0.652 µM)	0.25 (≈ 0.652 µM)	1 (≈ 2.61 µM)		
GENTAMICIN	< 1																			2	MIC (Escherichia coli [21]): 2 µg/mL; MIC (Escherichia coli [22]): > 16 µg/mL; MIC (Escherichia coli [23]): 4 µg/mL; MIC (Escherichia coli [24]): < 1 µg/mL; MIC (Escherichia coli [25]): < 1 µg/mL; MIC (Escherichia coli [26]): 4 µg/mL; MIC (Escherichia coli [27]): < 1 µg/mL; MIC (Escherichia coli [28]): > 16 µg/mL; MIC (Escherichia coli [29]): > 16 µg/mL; MIC (Escherichia coli [30]): < 1 µg/mL; MIC (Escherichia coli [31]): > 16 µg/mL; MIC (Escherichia coli [32]): > 16 µg/mL; MIC (Escherichia coli [33]): < 1 µg/mL; MIC (Escherichia coli [34]): > 16 µg/mL; MIC (Escherichia coli [35]): > 16 µg/mL; MIC (Escherichia coli [36]): < 1 µg/mL; MIC (Escherichia coli [37]): < 1 µg/mL

From ChEMBL document CHEMBL1671686, “Carbapenem-resistant KPC-2-producing Escherichia coli in a Tel Aviv Medical Center, 2005 to 2008” (2010)
